Activity calls are given as the source filed them. The rule behind the calls is not given here.
Tests used:
[1] = molecular target: T1, Glycogen synthase kinase-3 beta (Homo sapiens, UniProt P49841); experiment: Inhibition of recombinant full-length N-terminal GST tagged human GSK-3 beta expressed in baculovirus infected Sf9 insect cells at 1 mM using GSM as substrate after 5 mins by ADP-Glo luminescence assay
How it was run: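 Single-point ADP-Glo biochemical inhibition of GSK3β with compound at 1 mM, used to rank analogues alongside DSF.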
Target sequence in this assay (P49841 whole entry, looked up): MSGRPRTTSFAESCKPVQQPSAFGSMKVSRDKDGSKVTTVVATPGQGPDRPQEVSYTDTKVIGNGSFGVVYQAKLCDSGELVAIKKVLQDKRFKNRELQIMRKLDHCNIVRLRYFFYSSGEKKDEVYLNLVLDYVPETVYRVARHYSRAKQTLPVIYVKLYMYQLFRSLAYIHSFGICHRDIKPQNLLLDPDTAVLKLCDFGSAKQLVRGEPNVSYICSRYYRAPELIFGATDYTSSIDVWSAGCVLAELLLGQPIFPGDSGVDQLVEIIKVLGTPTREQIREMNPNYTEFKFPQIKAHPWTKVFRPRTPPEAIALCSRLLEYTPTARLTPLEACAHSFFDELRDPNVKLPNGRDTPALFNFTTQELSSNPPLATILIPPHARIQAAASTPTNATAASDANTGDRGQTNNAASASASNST

[2] = molecular target: T1, Glycogen synthase kinase-3 beta; experiment: Binding affinity to GSK-3 beta (unknown origin) assessed as thermal shift at 1.25 mM by differential scanning fluorimetry
How it was run: (§1)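 Differential scanning fluorimetry on GSK3β, reported as thermal stabilization ΔT in °C. Compounds were tested at 2.5 mM by default; the growth-vector analogue set was run at 1.25 mM for ranking.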
Target sequence in this assay (P49841 whole entry, looked up): as above

[3] = molecular target: T1, Glycogen synthase kinase-3 beta; experiment: Inhibition of recombinant full-length N-terminal GST tagged human GSK-3 beta expressed in baculovirus infected Sf9 insect cells using GSM as substrate after 5 mins by ADP-Glo luminescence assay
Target sequence in this assay (P49841 whole entry): as the sequence (P49841 whole entry, looked up) above

[4] = molecular target: T1, Glycogen synthase kinase-3 beta; experiment: Binding affinity to GSK-3 beta (unknown origin) assessed as assessed as thermal shift at 2.5 mM by differential scanning fluorimetry; how it was run: as §1
Target sequence in this assay (P49841 whole entry, looked up): as above

[5] = molecular target: T1, Glycogen synthase kinase-3 beta; experiment: Binding affinity to GSK-3 beta (unknown origin) after 30 mins by isothermal titration calorimetry
Target sequence in this assay (P49841 whole entry): as the sequence (P49841 whole entry, looked up) above

Homo sapiens = organism: Homo sapiens; experiment: Selectivity ratio of IC50 for CDK5 (unknown origin) to IC50 for GSK-3 beta (unknown origin)
[6] = molecular target: T1, Glycogen synthase kinase-3 beta; experiment: Binding affinity to GSK-3 beta (unknown origin) by WaterLOGSY NMR analysis
Target sequence in this assay (P49841 whole entry, looked up): as above

[7] = molecular target: T1, Glycogen synthase kinase-3 beta; experiment: Binding affinity to GSK-3 beta (unknown origin) by STD NMR analysis
Target sequence in this assay (P49841 whole entry, looked up): as above

| Compound | inhibition [1] | deltaT [2] | deltaT [4] | also measured |
| --- | --- | --- | --- | --- |
| O=C1Nc2ncccc2N[C@@H]1Cc1ccccc1 | 63% | 1.6 °C |  |  |
| O=C1Nc2ncccc2N[C@@H]1Cc1ccc(O)cc1 | 88% | 2.9 °C |  |  |
| O=C1Nc2ncccc2N[C@H]1Cc1c[nH]c2ccccc12 | 76% | 1.7 °C |  | IC50 [3]: 322 µM |
| Cc1nc2cccnc2[nH]c1=O | 35% | 0.5 °C |  |  |
| C[C@H]1Nc2ccncc2NC1=O | 61% |  | 1.6 °C |  |
| C[C@@H]1Nc2ccncc2NC1=O | 69% |  | 1.4 °C |  |
| O=C1Nc2ncccc2N[C@H]1Cc1ccccc1 | 55% | 0 °C |  |  |
| CC(C)[C@H]1Nc2cccnc2NC1=O | 57% | 1.6 °C | 2.3 °C |  |
| C[C@@H]1Nc2cccnc2NC1=O | 19% | 0 °C | 0.5 °C |  |
| O=C1Nc2ncccc2N[C@@H]1Cc1c[nH]c2ccccc12 | 94% | 4.5 °C |  | Kd [5]: 9 µM; Ratio IC50 (Homo sapiens): 50; IC50 [3]: 18 µM |
| C[C@H]1Nc2ccccc2NC1=O | 12% |  | 0 °C |  |
| O=C1Nc2ncccc2N2C[C@H](O)C[C@@H]12 |  |  | 0.8 °C |  |
| O=C1Nc2ncccc2N[C@H]1Cc1ccc(O)cc1 | 78% | 2.1 °C |  |  |
| C[C@H]1Nc2ncccc2NC1=O | 66% |  | 1.4 °C |  |
| O=C1Nc2ncccc2N[C@H]1CO |  |  | 0.5 °C |  |
| CC(C)[C@@H]1Nc2cccnc2NC1=O | 25% | 0 °C |  |  |
| C[C@H]1Nc2cccnc2NC1=O | 46% | 1 °C | 1.7 °C | Kd [5]: 600 µM; Activity [6]: Active; Activity [7]: Active |
| C[C@@H]1CNc2ncccc2N1 | 17% |  | 0 °C |  |
| C[C@H]1Nc2cnccc2NC1=O | 25% |  | 0.5 °C |  |
| C[C@@H]1Nc2ncccc2NC1=O | 63% |  | 1 °C |  |
| C[C@@H]1Nc2ccccc2NC1=O | 9% |  | 0 °C |  |
| CC1(C)Nc2cccnc2NC1=O | 26% |  | 0.7 °C |  |
| C[C@H]1Nc2cccnc2N(C)C1=O | 19% |  | 0 °C |  |
| C[C@@H]1Nc2cnccc2NC1=O | 29% |  | 0.5 °C |  |

From ChEMBL document CHEMBL3853349, “Diversity-Oriented Synthesis as a Strategy for Fragment Evolution against GSK3β” (ACS Med Chem Lett, 2016)
